Experimental data taken from ChEMBL document CHEMBL2163309, “Discovery of novel 2-aryl-4-benzoyl-imidazole (ABI-III) analogues targeting tubulin polymerization as antiproliferative agents” (J Med Chem, 2012).
Activity calls are given as the source filed them. No cut-off for these calls is given here.

Legend:
PC-3 [1] = experiment: Resistance index, ratio of IC50 for human paclitaxel-resistant PC3-TxR cells to IC50 for human PC3 cells
DU-145 = experiment: Antiproliferative activity against human DU145 cells after 48 hrs by SRB assay; type: functional, cell-based; conditions: DU-145, 48 h
Procedure, shortened: (§1)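 Run as part of a panel of two human metastatic melanoma lines (A375, WM164) and three human prostate cancer lines (LNCaP, PC-3, Du 145), following previously described methods. Colchicine served as the positive control.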

PC-3 [2] = experiment: Antiproliferative activity against human PC3 cells after 48 hrs by SRB assay; type: functional, cell-based; conditions: PC-3, 48 h
Bos taurus [3] = species on record: Bos taurus; experiment: Inhibition of bovine brain tubulin polymerization at 5 uM measured for every 1 min for 20 mins by spectrophotometer analysis
Procedure, shortened: (§2)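 Bovine brain tubulin (>97% pure), 0.4 mg per assay, exposed to test compound at 5 or 10 μM in 5% DMSO vehicle, with a DMSO-only control and colchicine 5 μM as positive control. Polymerization followed by absorbance at 340 nm at 37 °C, read every minute for 20 min. Percent inhibition of polymerization taken at 20 min.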

[4] = Antiproliferative activity against human WM164 cells after 48 hrs by SRB assay; type: functional, cell-based; conditions: WM164, 48 h
A-375 = experiment: Antiproliferative activity against human A375 cells after 48 hrs by SRB assay; type: functional, cell-based; conditions: A-375, 48 h
Procedure, shortened: as §1

Bos taurus [5] = species on record: Bos taurus; experiment: Inhibition of bovine brain tubulin polymerization measured for every 1 min for 20 mins by spectrophotometer analysis
Procedure, shortened: as §2

Bos taurus [6] = species on record: Bos taurus; experiment: Inhibition of bovine brain tubulin polymerization at 10 uM measured for every 1 min for 20 mins by spectrophotometer analysis
Procedure, shortened: as §2

LNCaP = experiment: Antiproliferative activity against human LNCAP cells after 48 hrs by SRB assay; type: functional, cell-based
[7] = Antiproliferative activity against human paclitaxel-resistant PC3-TxR cells after 48 hrs by SRB assay; type: functional, cell-based
Homo sapiens = species on record: Homo sapiens; conditions: 10 to 1000 nM

| IC50 (PC-3 [2]) | inhibition (Bos taurus [3]) | inhibition (Bos taurus [5]) | inhibition (Bos taurus [6]) | SMILES | Ratio IC50 (PC-3 [1]) | IC50 (DU-145) | IC50 [4] | IC50 (A-375) | IC50 (LNCaP) | IC50 [7] | inhibition (Homo sapiens) |
| --- | --- | --- | --- | --- | --- | --- | --- | --- | --- | --- | --- |
| 33.3 nM | 30% | Dose-dependent effect | 60% | COc1cc(C(=O)c2c[nH]c(-c3coc4ccccc34)n2)cc(OC)c1OC | 1 | 45 nM | 73.6 nM | 53.4 nM | 14.1 nM | 42.8 nM | – |
| 33.3 nM | 67% | Dose-dependent effect | 85% | COc1cc(C(=O)c2c[nH]c(-c3cn(S(=O)(=O)c4ccccc4)c4ccccc34)n2)cc(OC)c1OC | 0.9 | 189 nM | 166 nM | 414 nM | 107 nM | 27.6 nM | – |
| 0.4 nM | – | – | – | CC(=O)O[C@H]1C(=O)[C@@]2(C)[C@H]([C@H](OC(=O)c3ccccc3)[C@]3(O)C[C@H](OC(=O)[C@H](O)[C@@H](NC(=O)c4ccccc4)c4ccccc4)C(C)=C1C3(C)C)[C@]1(OC(C)=O)CO[C@@H]1C[C@@H]2O [PACLITAXEL] | – | – | – | – | – | 188 nM | – |
| 20.8 nM | 65% | Dose-dependent effect | 80% | COc1cc(C(=O)c2cn(C)c(-c3cn(C)c4ccccc34)n2)cc(OC)c1OC | 1.1 | 76.5 nM | 24.2 nM | 18.8 nM | 35.9 nM | 22.4 nM | – |

| SMILES | IC50 (PC-3 [2]) | inhibition (Bos taurus [3]) | inhibition (Bos taurus [5]) | inhibition (Bos taurus [6]) | Ratio IC50 (PC-3 [1]) | IC50 (DU-145) | IC50 [4] | IC50 (A-375) | IC50 (LNCaP) | IC50 [7] | inhibition (Homo sapiens) |
| --- | --- | --- | --- | --- | --- | --- | --- | --- | --- | --- | --- |
| COc1cc(C(=O)c2cnc(-c3c[nH]c4ccccc34)[nH]2)cc(OC)c1OC [SABIZABULIN] | 3.7 nM | 70% | Dose-dependent effect | Active | 1 | 3.9 nM | 5.3 nM | 3.2 nM | 2.8 nM | 3.7 nM | inactive |
| COc1cc(C(=O)c2c[nH]c(-c3csc4ccccc34)n2)cc(OC)c1OC | 20.8 nM | inactive | Dose-dependent effect | 30% | 0.9 | 51.2 nM | 45.7 nM | 41 nM | 29.1 nM | 98.6 nM | – |
| COc1cc2c(c(OC)c1OC)-c1ccc(OC)c(=O)cc1[C@@H](NC(C)=O)CC2 [COLCHICINE] | 11.5 nM | – | – | – | – | 11.2 nM | 29 nM | 20.6 nM | 16.3 nM | – | – |
